In ChEMBL document CHEMBL1145212, “Fluorinated diaryl sulfides as serotonin transporter ligands: synthesis, structure-activity relationship study, and in vivo evaluation of fluorine-18-labeled compounds as PET imaging agents” (J Med Chem, 2005):

Legend:
Rattus norvegicus [1] = assay: Biodistribution of [18F]-AFM in rat striatum at 120 min postinjection in vivo; type: ADME, organism-based; details: 2 h
Method in brief: (§1)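 Male Sprague-Dawley rats, three per time point, received the F-18 radioligand in saline (~20 µCi per rat at injection) by tail vein. Under CO2 anesthesia they were decapitated at 10, 30, 60, 90 or 120 min. Blood and dissected brain regions were weighed and gamma counted. Activity was decay-corrected, and injected dose was corrected for tail residual activity. Uptake was expressed as %ID/g versus injectate standards, mean ± SD.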

Rattus norvegicus [2] = assay: Biodistribution of [18F]AFM in rat frontal cortex at 120 min postinjection in vivo; type: ADME, organism-based; details: 2 h
Method in brief: (§2)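 Male Sprague-Dawley rats, three per group, received ~20 µCi of the F-18 radioligand in saline by tail-vein injection. Rats were anesthetized with CO2 and decapitated at 10, 30, 60, 90 or 120 min. Blood and brain regions were weighed and gamma-counted. %ID/g was decay- and tail-residual-corrected against F-18 standards made from the injectate and reported as mean ± SD.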

Rattus norvegicus [3] = assay: Biodistribution of [18F]AFM in rat thalamus at 60 min postinjection in vivo; type: ADME, organism-based; details: 1 h
Rattus norvegicus [4] = assay: Biodistribution of [18F]AFM in rat frontal cortex at 30 min postinjection in vivo; type: ADME, organism-based; details: 0.5 h; method in brief: as §2
Rattus norvegicus [5] = assay: Biodistribution of [18F]AFM in rat hippocampus at 120 min postinjection in vivo; type: ADME, organism-based; details: 2 h; method in brief: as §2
Rattus norvegicus [6] = assay: Biodistribution of [18F]-AFM in rat cerebellum at 10 min postinjection in vivo; type: ADME, organism-based; method in brief: as §1
Rattus norvegicus [7] = assay: Biodistribution of [18F]AFM in rat cerebellum at 90 min postinjection in vivo; type: ADME, organism-based; details: 1.5 h; method in brief: as §2
Rattus norvegicus [8] = assay: Biodistribution of [18F]AFM in rat frontal cortex at 60 min postinjection in vivo; type: ADME, organism-based; details: 1 h; method in brief: as §2
Rattus norvegicus [9] = assay: Biodistribution of [18F]AFM in rat frontal cortex at 90 min postinjection in vivo; type: ADME, organism-based; details: 1.5 h; method in brief: as §2
Rattus norvegicus [10] = species on record: Rattus norvegicus; assay: Specific binding of [18F]-AFA in hippocampus of rat pretreated with compound 7d; n=3; type: functional
Rattus norvegicus [11] = assay: Biodistribution of [18F]AFM in rat hypothalamus at 90 min postinjection in vivo; type: ADME, organism-based; details: 1.5 h
Method in brief: (§3)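 Male Sprague-Dawley rats, three per group, given about 20 µCi of F-18 radioligand in saline by tail vein. Sacrificed by decapitation after CO₂ anaesthesia at 10, 30, 60, 90 or 120 min. Brain regions and blood removed, weighed and gamma-counted. %ID was decay-corrected and corrected for residual tail activity against F-18 standards, then converted to %ID/g; mean ± SD.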

Rattus norvegicus [12] = species on record: Rattus norvegicus; assay: Specific binding of [18F]AFA in hypothalamus of rat pretreated with compound 7d; n=3; type: functional
Rattus norvegicus [13] = species on record: Rattus norvegicus; assay: Specific binding of [18F]AFA in frontal cortex of rat pretreated with compound 7d; n=3; type: functional
Rattus norvegicus [14] = species on record: Rattus norvegicus; assay: Specific binding of [18F]AFA in striatum of rat pretreated with compound 7d; n=3; type: functional
Rattus norvegicus [15] = assay: Biodistribution of [18F]AFM in rat blood at 90 min postinjection in vivo; type: ADME, organism-based; details: 1.5 h; method in brief: as §2
Rattus norvegicus [16] = assay: Biodistribution of [18F]AFM in rat hypothalamus at 60 min postinjection in vivo; type: ADME, organism-based; details: 1 h; method in brief: as §3
Rattus norvegicus [17] = assay: Biodistribution of [18F]AFM in rat blood at 60 min postinjection in vivo; type: ADME, organism-based; details: 1 h; method in brief: as §2
Rattus norvegicus [18] = assay: Biodistribution of [18F]AFM in rat hypothalamus at 30 min postinjection in vivo; type: ADME, organism-based; details: 0.5 h; method in brief: as §3
Rattus norvegicus [19] = assay: Biodistribution of [18F]-AFM in rat hippocampus at 60 min postinjection in vivo; type: ADME, organism-based; details: 1 h; method in brief: as §1
Rattus norvegicus [20] = assay: Biodistribution of [18F]AFM in rat hippocampus at 30 min postinjection in vivo; type: ADME, organism-based; details: 0.5 h; method in brief: as §2
Rattus norvegicus [21] = assay: Biodistribution of [18F]AFM in rat striatum at 90 min postinjection in vivo; type: ADME, organism-based; details: 1.5 h
Method in brief: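 Male Sprague-Dawley rats (three per group) received ~20 µCi of the F-18-labeled ligand in saline by tail vein. They were anesthetized with CO₂ and decapitated at 10, 30, 60, 90 and 120 min. Striatum and other regions were weighed and gamma-counted. Values are decay- and tail-corrected %ID/g against standards made from the injection solution, reported as mean ± SD.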

Rattus norvegicus [22] = assay: Biodistribution of [18F]-AFM in rat striatum at 30 min postinjection in vivo; type: ADME, organism-based; details: 0.5 h; method in brief: as §1
Rattus norvegicus [23] = assay: Biodistribution of [18F]AFM in rat striatum at 10 min postinjection in vivo; type: ADME, organism-based; method in brief: as §3
Rattus norvegicus [24] = assay: Biodistribution of [18F]AFM in rat hypothalamus at 10 min postinjection in vivo; type: ADME, organism-based; method in brief: as §3
Rattus norvegicus [25] = assay: Biodistribution of [18F]AFM in rat hippocampus at 90 min postinjection in vivo; type: ADME, organism-based; details: 1.5 h; method in brief: as §3
Rattus norvegicus [26] = assay: Biodistribution of [18F]AFM in rat cerebellum at 120 min postinjection in vivo; type: ADME, organism-based; details: 2 h; method in brief: as §2
Rattus norvegicus [27] = assay: Biodistribution of [18F]AFM in rat blood at 120 min postinjection in vivo; type: ADME, organism-based; details: 2 h; method in brief: as §2
Rattus norvegicus [28] = assay: Biodistribution of [18F]AFM in rat cerebellum at 60 min postinjection in vivo; type: ADME, organism-based; details: 1 h; method in brief: as §2
Rattus norvegicus [29] = assay: Biodistribution of [18F]-AFM in rat striatum 60 min postinjection in vivo; type: ADME, organism-based; details: 1 h; method in brief: as §1
Rattus norvegicus [30] = assay: Biodistribution of [18F]AFM in rat hypothalamus at 120 min postinjection in vivo; type: ADME, organism-based; details: 2 h; method in brief: as §3
Rattus norvegicus [31] = assay: Biodistribution of [18F]AFM in rat blood at 10 min postinjection in vivo; type: ADME, organism-based; method in brief: as §2
Rattus norvegicus [32] = assay: Biodistribution of [18F]AFM in rat hippocampus at 10 min postinjection in vivo; type: ADME, organism-based; method in brief: as §2
Rattus norvegicus [33] = species on record: Rattus norvegicus; assay: Specific binding of [18F]AFA in thalamus of rat pretreated with compound 7d; n=3; type: functional
Rattus norvegicus [34] = assay: Biodistribution of [18F]AFM in rat thalamus at 90 min postinjection in vivo; type: ADME, organism-based; details: 1.5 h
Rattus norvegicus [35] = assay: Biodistribution of [18F]AFM in rat frontal cortex at 10 min postinjection in vivo; type: ADME, organism-based; method in brief: as §2
Rattus norvegicus [36] = assay: Biodistribution of [18F]-AFM in rat thalamus at 30 min postinjection in vivo; type: ADME, organism-based; details: 0.5 h; method in brief: as §1
Rattus norvegicus [37] = assay: Biodistribution of [18F]AFM in rat cerebellum at 30 min postinjection in vivo; type: ADME, organism-based; details: 0.5 h; method in brief: as §2
Rattus norvegicus [38] = assay: Biodistribution of [18F]AFM in rat thalamus at 10 min postinjection in vivo; type: ADME, organism-based
Rattus norvegicus [39] = assay: Biodistribution of [18F]AFM in rat blood at 30 min postinjection in vivo; type: ADME, organism-based; details: 0.5 h; method in brief: as §2
Rattus norvegicus [40] = assay: Biodistribution of [18F]AFM in rat thalamus at 120 min postinjection in vivo; type: ADME, organism-based; details: 2 h

Biodistribution (Rattus norvegicus [1]): 0.42 %ID/g | Biodistribution (Rattus norvegicus [2]): 0.38 %ID/g | Biodistribution (Rattus norvegicus [3]): 0.67 %ID/g | Biodistribution (Rattus norvegicus [4]): 0.99 %ID/g | Biodistribution (Rattus norvegicus [5]): 0.28 %ID/g | Biodistribution (Rattus norvegicus [6]): 0.33 %ID/g | Biodistribution (Rattus norvegicus [7]): 0.08 %ID/g | Biodistribution (Rattus norvegicus [8]): 0.71 %ID/g | Biodistribution (Rattus norvegicus [9]): 0.52 %ID/g | Biodistribution (Rattus norvegicus [11]): 0.58 %ID/g | Biodistribution (Rattus norvegicus [15]): 0.08 %ID/g | Biodistribution (Rattus norvegicus [16]): 0.71 %ID/g | Biodistribution (Rattus norvegicus [17]): 0.1 %ID/g | Biodistribution (Rattus norvegicus [18]): 0.82 %ID/g | Biodistribution (Rattus norvegicus [19]): 0.45 %ID/g | Biodistribution (Rattus norvegicus [20]): 0.64 %ID/g | Biodistribution (Rattus norvegicus [21]): 0.45 %ID/g | Biodistribution (Rattus norvegicus [22]): 0.83 %ID/g | Biodistribution (Rattus norvegicus [23]): 0.69 %ID/g | Biodistribution (Rattus norvegicus [24]): 0.7 %ID/g | Biodistribution (Rattus norvegicus [25]): 0.36 %ID/g | Biodistribution (Rattus norvegicus [26]): 0.07 %ID/g | Biodistribution (Rattus norvegicus [27]): 0.04 %ID/g | Biodistribution (Rattus norvegicus [28]): 0.13 %ID/g | Biodistribution (Rattus norvegicus [29]): 0.57 %ID/g | Biodistribution (Rattus norvegicus [30]): 0.55 %ID/g | Biodistribution (Rattus norvegicus [31]): 0.37 %ID/g | Biodistribution (Rattus norvegicus [32]): 0.51 %ID/g | Biodistribution (Rattus norvegicus [34]): 0.5 %ID/g | Biodistribution (Rattus norvegicus [35]): 0.82 %ID/g | Biodistribution (Rattus norvegicus [36]): 0.88 %ID/g | Biodistribution (Rattus norvegicus [37]): 0.23 %ID/g | Biodistribution (Rattus norvegicus [38]): 0.72 %ID/g | Biodistribution (Rattus norvegicus [39]): 0.18 %ID/g | Biodistribution (Rattus norvegicus [40]): 0.56 %ID/g
Structure (SMILES): CN(C)Cc1ccccc1Sc1ccc(C[18F])cc1N
Specific binding (Rattus norvegicus [10]): 0.45 %ID/g | Specific binding (Rattus norvegicus [12]): 0.84 | Specific binding (Rattus norvegicus [13]): 0.31 %ID/g | Specific binding (Rattus norvegicus [14]): 0.53 | Specific binding (Rattus norvegicus [33]): 0.85 %ID/g
